ChEMBL document CHEMBL4680153, “New Spisulosine Derivative promotes robust autophagic response to cancer cells” (Eur J Med Chem, 2020)
pIC50: −log10 of the molar value. Activity calls are given as the source filed them. No cut-off for these calls is given here.

Assays:
MCF7 = assay: Antiproliferative activity against human MCF7 cells assessed as reduction in cell growth at 10 uM incubated for 48 hrs by SRB assay relative to control; format: functional
Procedure, shortened: (§1)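 Early-passage cells plated at 40% confluency and left overnight, then exposed to 10 μM compound for 48 h. Growth was measured by sulforhodamine B staining, with absorbance at 510 nm. Percent growth inhibition was calculated against untreated cells.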

MDA-MB-231 = assay: Antiproliferative activity against human MDA-MB-231 cells assessed as reduction in cell growth at 10 uM incubated for 48 hrs by SRB assay relative to control; format: functional; procedure, shortened: as §1
DLD-1 [1] = assay: Antiproliferative activity against human DLD-1 cells assessed as reduction in cell growth at 10 uM incubated for 48 hrs by SRB assay relative to control; format: functional; procedure, shortened: as §1
HT-29 [2] = assay: Antiproliferative activity against human HT-29 cells assessed as reduction in cell growth at 10 uM incubated for 48 hrs by SRB assay relative to control; format: functional; procedure, shortened: as §1
A549 = assay: Antiproliferative activity against human A549 cells assessed as reduction in cell growth at 10 uM incubated for 48 hrs by SRB assay relative to control; format: functional; procedure, shortened: as §1
NCI-H358 = assay: Antiproliferative activity against human NCI-H358 cells assessed as reduction in cell growth at 10 uM incubated for 48 hrs by SRB assay relative to control; format: functional; procedure, shortened: as §1
COLO 205 = assay: Antiproliferative activity against human COLO 205 cells assessed as reduction in cell growth incubated for 48 hrs by SRB assay; format: functional, cell-based; settings: COLO 205, 48 h
Procedure, shortened: (§2)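 Colon cancer lines and CCD-18Co normal colon fibroblasts, early passage, plated at 40% confluency and incubated overnight. They were then treated with varying concentrations for 48 h. The SRB read-out was absorbance at 510 nm, and IC50 was taken as the half-maximal proliferation-inhibitory concentration.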

LoVo = assay: Antiproliferative activity against human LoVo cells assessed as reduction in cell growth incubated for 48 hrs by SRB assay; format: functional, cell-based; procedure, shortened: as §2
HT-29 [3] = assay: Antiproliferative activity against human HT-29 cells assessed as reduction in cell growth incubated for 48 hrs by SRB assay; format: functional, cell-based; settings: HT-29, 48 h; procedure, shortened: as §2
DLD-1 [4] = assay: Antiproliferative activity against human DLD-1 cells assessed as reduction in cell growth incubated for 48 hrs by SRB assay; format: functional, cell-based; settings: DLD-1, 48 h; procedure, shortened: as §2
SW48 = assay: Antiproliferative activity against human SW48 cells assessed as reduction in cell growth incubated for 48 hrs by SRB assay; format: functional, cell-based; settings: SW48, 48 h; procedure, shortened: as §2
SW-620 = assay: Antiproliferative activity against human SW-620 cells assessed as reduction in cell growth incubated for 48 hrs by SRB assay; format: functional, cell-based; settings: SW-620, 48 h; procedure, shortened: as §2
CCD-18Co = assay: Antiproliferative activity against human CCD-18Co cells assessed as reduction in cell growth incubated for 48 hrs by SRB assay; format: cell-based; procedure, shortened: as §2
DLD-1 [5] = assay: Induction of apoptosis in human DLD-1 cells assessed as viable cells at 7.5 uM incubated for 18 hrs by Annexin V-FITC and propidium iodide staining based flow cytometry analysis (reference value: 85.2 %); format: functional; settings: read-out: Activity
DLD-1 [6] = assay: Induction of apoptosis in human DLD-1 cells assessed as early apoptotic cells at 7.5 uM incubated for 18 hrs by Annexin V-FITC and propidium iodide staining based flow cytometry analysis (reference value: 4.95 %); format: functional
DLD-1 [7] = assay: Induction of apoptosis in human DLD-1 cells assessed as late apoptotic cells at 7.5 uM incubated for 18 hrs by Annexin V-FITC and propidium iodide staining based flow cytometry analysis (reference value: 5.7 %); format: functional
DLD-1 [8] = assay: Induction of apoptosis in human DLD-1 cells assessed as necrotic cells at 7.5 uM incubated for 18 hrs by Annexin V-FITC and propidium iodide staining based flow cytometry analysis (reference value: 4.1 %); format: functional
DLD-1 [9] = assay: Induction of apoptosis in human DLD-1 cells assessed as increase in PARP cleavage at 5 to 7.5 uM by Western blot analysis; format: functional, cell-based; settings: dose 5-7.5 µM
Procedure, shortened: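 DLD-1 cells were treated at 7.5 μM for 18 h and lysed in NP-40 buffer containing protease and phosphatase inhibitors. Protein was quantified by BCA, and equal amounts were run on 15% SDS-PAGE and transferred to PVDF. Cleaved PARP was probed and detected by enhanced chemiluminescence.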

DLD-1 [10] = assay: Induction of vacuole formation in human DLD-1 cells assessed as increase in cellular granularity at 7.5 uM incubated for 18 hrs by FACS analysis; format: functional, cell-based
Procedure, shortened: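 DLD-1 cells were given vehicle or 7.5 μM compound for 18 h. Cell size (forward scatter) and granularity (side scatter) were then read by flow cytometry.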

DLD-1 [11] = assay: Induction of autophagy in human DLD-1 cells assessed as vacuole formation at 7.5 uM incubated for 20 hrs by MDC staining based confocal microscopy; format: functional, cell-based
Procedure, shortened: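 DLD-1 cells were incubated with drug for 20 h and then labeled with monodansylcadaverine in PBS for 20 min at 37°C in the dark. After washing, cells were imaged at once by confocal microscopy (excitation 390 nm, emission 460 nm).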

DLD-1 [12] = assay: Induction of autophagy in human DLD-1 cells assessed as increase in LC3B-I to LC3B-II conversion at 7.5 uM incubated for 18 hrs by Western blot analysis; format: functional, cell-based
Procedure, shortened: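 Vehicle or 7.5 μM compound was applied to DLD-1 cells for 18 h. Cells were lysed in NP-40 with inhibitors and equal protein was resolved on 15% SDS-PAGE and blotted to PVDF. Blots were probed for LC3A/B, with GAPDH as reference, and detected by ECL.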

DLD-1 [13] = assay: Induction of autophagy in human DLD-1 cells assessed as increase in LC-3 punta formation at 1 to 5 uM incubated for 6 hrs by based confocal microscopy; format: functional, cell-based; settings: dose 1-5 µM
Procedure, shortened: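 DLD-1 cells were grown overnight on coverslips and treated with vehicle or compound for 6 h. They were fixed in 4% paraformaldehyde, permeabilized with 0.1% Triton X-100 and blocked in 2% BSA. Primary antibody was applied overnight at 4°C, then fluorescent secondary for 2 h with a DAPI counterstain. LC3 puncta were imaged by confocal microscopy with a 63× oil objective.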

DLD-1 [14] = assay: Induction of autophagy in human DLD-1 cells assessed as increase in Beclin expression at 10 uM measured upto 6 hrs by Western blot analysis; format: functional, cell-based; settings: time hrs <=6
Procedure, shortened: (§3)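 DLD-1 cells were treated with 10 μM compound or vehicle for the indicated times. Equal protein from NP-40 lysates was run on 15% SDS-PAGE and transferred to PVDF. Immunoblots for Beclin-1, Atg3, Atg5 and Atg7 were developed by chemiluminescence.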

DLD-1 [15] = assay: Induction of autophagy in human DLD-1 cells assessed as increase in Atg3 expression at 10 uM measured upto 6 hrs by Western blot analysis; format: functional, cell-based; settings: time hrs <=6; procedure, shortened: as §3
DLD-1 [16] = assay: Induction of autophagy in human DLD-1 cells assessed as increase in Atg5 expression at 10 uM measured upto 6 hrs by Western blot analysis; format: functional, cell-based; settings: time hrs <=6; procedure, shortened: as §3
DLD-1 [17] = assay: Induction of autophagy in human DLD-1 cells assessed as increase in Atg7 expression at 10 uM measured upto 6 hrs by Western blot analysis; format: functional, cell-based; settings: time hrs <=6; procedure, shortened: as §3
DLD-1 [18] = assay: Induction of autophagy in human DLD-1 cells assessed as vacuole formation at 5 uM measured upto 6 hrs by TEM analysis; format: functional, cell-based; settings: time hrs <=6
Procedure, shortened: (§4)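 DLD-1 cells were treated at 5 μM for 6 h, fixed in 2.5% glutaraldehyde in phosphate buffer (pH 7.4) and post-fixed in 1% OsO4. Samples were dehydrated through ethanol and embedded in Spurr resin, and ultrathin sections were stained with uranyl acetate and lead citrate. Sections were viewed by TEM at 80 kV, with at least 200 cells per set across 4 grids.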

DLD-1 [19] = assay: Induction of autophagy in human DLD-1 cells assessed as mitochondrial damage at 5 uM measured upto 6 hrs by TEM analysis; format: functional, cell-based; settings: time hrs <=6; procedure, shortened: as §4
DLD-1 [20] = assay: Induction of autophagy in human DLD-1 cells assessed as nuclear damage at 5 uM measured upto 6 hrs by TEM analysis; format: functional, cell-based; settings: time hrs <=6; procedure, shortened: as §4
DLD-1 [21] = assay: Induction of autophagy in human DLD-1 cells assessed as vacuole formation at 7.5 uM incubated for 24 hrs by phase contrast microscopic analysis; format: functional, cell-based
Procedure, shortened: (§5)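 DLD-1 cells received vehicle, 7.5 μM compound alone, or compound plus 100 nM bafilomycin A1 pretreatment for 24 h. Cells were then examined by phase-contrast microscopy.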

DLD-1 [22] = assay: Induction of autophagy in human DLD-1 cells assessed as reduction in cell viability at 7.5 uM incubated for 24 hrs by crystal violet staining based phase contrast microscopic analysis; format: functional
DLD-1 [23] = assay: Induction of autophagy in human DLD-1 cells assessed as vacuole formation at 7.5 uM incubated for 24 hrs in presence of Bafilomycin-A1 by phase contrast microscopic analysis; format: functional, cell-based; procedure, shortened: as §5
DLD-1 [24] = assay: Induction of autophagy in human DLD-1 cells assessed as reduction in cell viability at 7.5 uM incubated for 24 hrs in presence of Bafilomycin-A1 by crystal violet staining based phase contrast microscopic analysis; format: functional

CCCCCCCCCCCCCC[C@H](O)[C@@H](N)Cc1ccc(OC)cc1
inhibition at 10 µM (MCF7): 89.3%
inhibition at 10 µM (MDA-MB-231): 96.8%
inhibition at 10 µM (DLD-1 [1]): 97.3%
inhibition at 10 µM (HT-29 [2]): 97.7%
inhibition at 10 µM (A549): 94.8%
inhibition at 10 µM (NCI-H358): 90.4%
pIC50 (COLO 205): 5.69
pIC50 (LoVo): 5.48
pIC50 (HT-29 [3]): 5.38
pIC50 (DLD-1 [4]): 5.35
pIC50 (SW48): 5.50
pIC50 (SW-620): 5.73
pIC50 (CCD-18Co): < 5.00
viability at 7.5 µM (DLD-1 [5]): 93.6%
Activity (DLD-1 [6]): 0.46%
Activity (DLD-1 [7]): 0.8%
Activity (DLD-1 [8]): 5%
Activity (DLD-1 [9]): inactive
Activity (DLD-1 [10]): Active
Activity (DLD-1 [11]): Active
Activity (DLD-1 [12]): Active
Activity (DLD-1 [13]): Active
Activity (DLD-1 [14]): Active
Activity (DLD-1 [15]): Active
Activity (DLD-1 [16]): Active
Activity (DLD-1 [17]): Active
Activity (DLD-1 [18]): Active
Activity (DLD-1 [19]): inactive
Activity (DLD-1 [20]): inactive
Activity (DLD-1 [21]): Active
Activity (DLD-1 [22]): Active
Activity (DLD-1 [23]): inactive
Activity (DLD-1 [24]): inactive
